Laboratory results from ChEMBL document CHEMBL3875213, “Quinolines: Microwave-assisted synthesis and their antifungal, anticancer and radical scavenger properties” (Bioorg Med Chem, 2017).
In brackets after ≈: the same amount, converted by molar mass. Activity calls are given as the source filed them. No cut-off for these calls is given here.

Key:
Format in all cases: functional
Candida albicans [1] = assay: Growth inhibition of Candida albicans ATCC 10231 at 62.5 ug/ml incubated for 48 hrs under dark condition by broth microdilution assay relative to amphotericin B; conditions: ATCC 10231, 48 h, read-out: GI
Method in brief: (§1)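 Yeast broth microdilution (CLSI M27-A3), RPMI-1640, inoculum 1-5 x 10^3 CFU/mL, DMSO ≤1%, 48 h at 30 °C in a moist, dark chamber. […]. Triplicate; amphotericin B as positive control.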

Candida albicans [2] = assay: Growth inhibition of Candida albicans ATCC 10231 at 3.9 ug/ml incubated for 48 hrs under dark condition by broth microdilution assay relative to amphotericin B; conditions: ATCC 10231, 48 h, read-out: GI; method in brief: as §1
Candida albicans [3] = assay: Antifungal activity against Candida albicans ATCC 10231 incubated for 48 hrs under dark condition by broth microdilution assay; conditions: ATCC 10231, 48 h
Method in brief: (§2)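 Broth microdilution per CLSI M27-A3 in RPMI-1640. Inocula adjusted to 1-5 x 10^3 CFU/mL. Stocks in DMSO (≤1%), final 3.9-250.0 µg/mL. Incubated 48 h at 30 °C in a moist, dark chamber, read at OD 405. % inhibition computed from growth and sterility control wells, run in triplicate. MIC80/MIC50 taken from four-parameter logistic concentration-response curves; amphotericin B as positive control.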

Candida albicans [4] = assay: Growth inhibition of Candida albicans ATCC 10231 at 15.62 ug/ml incubated for 48 hrs under dark condition by broth microdilution assay relative to amphotericin B; conditions: ATCC 10231, 48 h, read-out: GI; method in brief: as §1
Candida albicans [5] = assay: Growth inhibition of Candida albicans ATCC 10231 at 125 ug/ml incubated for 48 hrs under dark condition by broth microdilution assay relative to amphotericin B; conditions: ATCC 10231, 48 h, read-out: GI; method in brief: as §1
[6] = Antifungal activity against Cryptococcus neoformans ATCC 32264 incubated for 48 hrs under dark condition by broth microdilution assay; method in brief: as §2
Candida albicans [7] = assay: Growth inhibition of Candida albicans ATCC 10231 at 7.81 ug/ml incubated for 48 hrs under dark condition by broth microdilution assay relative to amphotericin B; conditions: ATCC 10231, 48 h, read-out: GI; method in brief: as §1
Candida albicans [8] = assay: Growth inhibition of Candida albicans ATCC 10231 at 31.25 ug/ml incubated for 48 hrs under dark condition by broth microdilution assay relative to amphotericin B; conditions: ATCC 10231, 48 h, read-out: GI; method in brief: as §1
[9] = Antioxidant activity assessed as fluorescent light-induced superoxide anion scavenging activity at 160 uM incubated for 10 mins by nitroblue tetrazolium dye based assay
Method in brief: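 Superoxide generated photochemically in 50 mM phosphate buffer pH 7.8 with 13 mM L-methionine, 75 µM nitroblue tetrazolium, 100 µM EDTA and 2 µM riboflavin. Compound at 160 µM. 10 min at 25 °C under fluorescent light; dark controls. Read at 575 nm. Resveratrol as positive control; three independent experiments in triplicate.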

Candida albicans [10] = assay: Growth inhibition of Candida albicans ATCC 10231 at 250 ug/ml incubated for 48 hrs under dark condition by broth microdilution assay relative to amphotericin B; conditions: ATCC 10231, 48 h, read-out: GI; method in brief: as §1
[11] = Antioxidant activity assessed as DPPH radical scavenging activity incubated for 30 mins under dark condition
Method in brief: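 DPPH (100 µM) in ethanolic medium, stirred 30 min in the dark, absorbance at 517 nm. Compound varied from 0 to 160 µg/mL to find the concentration scavenging 50% of radicals. Three independent experiments, each in triplicate.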

[12] = Antioxidant activity assessed as fluorescent light-induced superoxide anion scavenging activity incubated for 10 mins by nitroblue tetrazolium dye based assay
Method in brief: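 Riboflavin/light superoxide system: 50 mM phosphate pH 7.8, 13 mM L-methionine, 75 µM NBT, 100 µM EDTA, 2 µM riboflavin, compound 0-200 µg/mL. Fluorescent light for 10 min at 25 °C, dark controls, scavenging measured at 575 nm. Resveratrol as reference.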

[13] = Antioxidant activity assessed as DPPH radical scavenging activity at 160 uM incubated for 30 mins under dark condition
Method in brief: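 Compound at 160 µM incubated with 100 µM DPPH in ethanolic medium, stirred in the dark for 30 min, read at 517 nm. Resveratrol as positive control. Three independent experiments, each in triplicate.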

SMILES | inhibition of growth at 62.5 µg/mL (Candida albicans [1]) | inhibition of growth at 3.9 µg/mL (Candida albicans [2]) | MIC50 (Candida albicans [3]) | MIC80 (Candida albicans [3]) | inhibition of growth at 15.62 µg/mL (Candida albicans [4]) | inhibition of growth at 125 µg/mL (Candida albicans [5]) | MIC50 [6] | MIC80 [6] | inhibition of growth at 7.81 µg/mL (Candida albicans [7]) | inhibition of growth at 31.25 µg/mL (Candida albicans [8]) | Activity [9] | inhibition of growth at 250 µg/mL (Candida albicans [10]) | SC50 [11] | SC50 [12] | Activity [13]
Clc1ccc2nc(-c3ccccc3)cc(-c3ccccc3)c2c1 | 33.1% | 0% | > 250 µg/mL | > 250 µg/mL | 14% | 53.9% | 15.6 µg/mL (≈ 49.4 µM) | > 250 µg/mL | 8.07% | 20% | < 10% | 89.8% | – | – | –
CC(C)(C)c1ccc2nc(-c3ccccc3)cc(-c3ccccc3)c2c1 | 0% | 0% | > 250 µg/mL | > 250 µg/mL | 0% | 1.84% | 3.9 µg/mL (≈ 11.6 µM) | 15.6 µg/mL (≈ 46.2 µM) | 0% | 0% | 50% | 7.81% | > 250 µM | > 250 µM | –
C[C@@H]1[C@H](O)[C@@H](C)/C=C/C=C/C=C/C=C/C=C/C=C/C=C/[C@H](O[C@@H]2O[C@H](C)[C@@H](O)[C@H](N)[C@@H]2O)C[C@@H]2O[C@](O)(C[C@@H](O)C[C@@H](O)[C@H](O)CC[C@@H](O)C[C@@H](O)CC(=O)O[C@H]1C)C[C@H](O)[C@H]2C(=O)O [AMPHOTERICIN B] | – | – | 0.06 µg/mL (≈ 0.0649 µM) | 0.12 µg/mL (≈ 0.13 µM) | – | – | 0.12 µg/mL (≈ 0.13 µM) | 0.25 µg/mL (≈ 0.271 µM) | – | – | – | – | – | – | –
O=[N+]([O-])c1ccc(-c2cc(-c3ccccc3)c3cc(Br)ccc3n2)cc1 | 4.28% | 0% | > 250 µg/mL | > 250 µg/mL | 2.64% | 5.11% | > 250 µg/mL | > 250 µg/mL | 1.55% | 4.01% | Active | 18.2% | – | – | 40%
FC(F)(F)c1cc2nc(-c3ccccc3)cc(-c3ccccc3)c2cc1Cl | 15.7% | 0% | 250 µg/mL (≈ 651 µM) | > 250 µg/mL | 5.36% | 25.7% | 250 µg/mL (≈ 651 µM) | > 250 µg/mL | 3.5% | 9.41% | – | 54.1% | – | – | –
CSc1ccc2nc(-c3ccccc3)cc(-c3ccccc3)c2c1 | 21.7% | 4.72% | 250 µg/mL (≈ 763 µM) | > 250 µg/mL | 11.2% | 39.2% | 15.6 µg/mL (≈ 47.6 µM) | 31.2 µg/mL (≈ 95.3 µM) | 11.2% | 16% | Active | 66.3% | – | – | –
Fc1ccc2nc(-c3ccccc3)cc(-c3ccccc3)c2c1 | 18.4% | 0% | 250 µg/mL (≈ 835 µM) | > 250 µg/mL | 4.27% | 34.2% | > 250 µg/mL | > 250 µg/mL | 2.01% | 11.8% | < 10% | 67.5% | – | – | –
O=C(O)c1ccc2nc(-c3ccccc3)cc(-c3ccccc3)c2c1 | 22.6% | 0% | 250 µg/mL (≈ 768 µM) | > 250 µg/mL | 7.19% | 34.6% | 250 µg/mL (≈ 768 µM) | > 250 µg/mL | 5.63% | 11.9% | Active | 57.5% | – | – | –
COc1ccc(-c2cc(-c3ccccc3)c3cc(Br)ccc3n2)cc1 | 4.57% | 0% | > 250 µg/mL | > 250 µg/mL | 4.06% | 8.32% | > 250 µg/mL | > 250 µg/mL | 0% | 4.5% | Active | 10.6% | – | – | –
Oc1ccc(/C=C/c2cc(O)cc(O)c2)cc1 | – | – | – | – | – | – | – | – | – | – | Active | – | 8.2 µM | 255 µM | Active
Oc1ccc2c(-c3ccccc3)cc(-c3ccccc3)nc2c1 | 21.2% | 0% | > 250 µg/mL | > 250 µg/mL | 80.4% | 29.9% | 15.6 µg/mL (≈ 52.5 µM) | > 250 µg/mL | 0% | 12.8% | – | 53.9% | – | – | 70 to 85%
FC(F)(F)c1ccc2nc(-c3ccccc3)cc(-c3ccccc3)c2c1 | 8.77% | 0% | > 250 µg/mL | > 250 µg/mL | 3.65% | 14% | 250 µg/mL (≈ 716 µM) | 250 µg/mL (≈ 716 µM) | 2.81% | 7.83% | – | 20.1% | 261 µM | > 250 µM | 45 to 55%
